Results from ChEMBL document CHEMBL1153305, “Preparation and characterization of N-(3-pyridinyl) spirocyclic diamines as ligands for nicotinic acetylcholine receptors” (Bioorg Med Chem Lett, 2009).
Active and inactive are the calls of the source. The calls are words filed in the database; no cut-off is given here.

Legend:
[1] = target: T1, Neuronal acetylcholine receptor; alpha4/beta2 (Homo sapiens, UniProt P17787+P43681); test: Agonist activity at human recombinant alpha4beta2 nAChR expressed in human IMR32 cells assessed as calcium dynamics by FLIPR assay relative to nicotine; format: functional, cell-based
In short: (§1)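 A cell line expressing human recombinant α4β2 nAChR. Agonism was read as intracellular Ca2+ dynamics by FLIPR. Values are averages of six replicates.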

[2] = target: T2, Neuronal acetylcholine receptor; alpha3/beta4 (Homo sapiens, UniProt P30926+P32297); test: Agonist activity at human […] nAChR expressed in human IMR32 cells assessed as calcium dynamics by FLIPR assay relative to nicotine; format: functional, cell-based; settings: IMR-32
In short: (§2)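 Endogenous α3β4* nAChR in the human neuroblastoma line IMR-32. Agonism was measured as intracellular Ca2+ dynamics by FLIPR, testing up to 100 μM. Values are averages of six replicates.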

[3] = target: Neuronal acetylcholine receptor; alpha4/beta2 (Rattus norvegicus, UniProt P09483+P12390); test: Displacement of [3H]cytisine from alpha4beta2 nAChR in rat brain membrane; format: cell membranes
[4] = target: T2, Neuronal acetylcholine receptor; alpha3/beta4; test: Agonist activity at human […] nAChR expressed in human IMR32 cells assessed as calcium dynamics by FLIPR assay; format: functional, cell-based, IMR-32; in short: as §2
[5] = target: T1, Neuronal acetylcholine receptor; alpha4/beta2; test: Agonist activity at human recombinant alpha4beta2 nAChR expressed in human IMR32 cells assessed as calcium dynamics by FLIPR assay; format: functional, cell-based; in short: as §1
[6] = tested on: Mus musculus; test: Toxicity in mouse assessed as behavioral effect at 65 mg/kg, ip; format: organism-based; set-up: dose 65 mg/kg, route intraperitoneal; settings: in vivo
[7] = tested on: Mus musculus; test: Decrease in body temperature in mouse at 65 umol/kg, ip; format: functional, organism-based
[8] = tested on: Mus musculus; test: Analgesic activity in mouse at 62 umol/kg, ip; format: functional, organism-based
In short: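 Mouse hot plate analgesia model. The compound was given ip, with 62 μmol/kg as the highest dose tested.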

[9] = tested on: Mus musculus; test: Analgesic activity in mouse assessed hypolocomotion at 65 umol/kg, ip; format: functional, organism-based

T1 sequence (P17787 whole entry): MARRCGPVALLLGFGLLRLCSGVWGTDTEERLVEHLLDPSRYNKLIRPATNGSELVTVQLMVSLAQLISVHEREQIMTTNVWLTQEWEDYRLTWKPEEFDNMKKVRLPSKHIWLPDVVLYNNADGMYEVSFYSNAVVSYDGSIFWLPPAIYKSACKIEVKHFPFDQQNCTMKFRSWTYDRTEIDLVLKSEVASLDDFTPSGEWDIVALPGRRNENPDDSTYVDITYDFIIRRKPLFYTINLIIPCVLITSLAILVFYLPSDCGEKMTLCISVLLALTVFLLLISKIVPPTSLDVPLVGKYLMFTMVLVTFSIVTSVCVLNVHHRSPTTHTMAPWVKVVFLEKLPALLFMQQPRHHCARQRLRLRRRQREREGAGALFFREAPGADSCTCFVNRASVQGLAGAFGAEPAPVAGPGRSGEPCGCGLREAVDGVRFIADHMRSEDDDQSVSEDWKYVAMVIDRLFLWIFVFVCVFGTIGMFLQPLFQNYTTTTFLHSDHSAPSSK
T1 sequence (P43681 whole entry): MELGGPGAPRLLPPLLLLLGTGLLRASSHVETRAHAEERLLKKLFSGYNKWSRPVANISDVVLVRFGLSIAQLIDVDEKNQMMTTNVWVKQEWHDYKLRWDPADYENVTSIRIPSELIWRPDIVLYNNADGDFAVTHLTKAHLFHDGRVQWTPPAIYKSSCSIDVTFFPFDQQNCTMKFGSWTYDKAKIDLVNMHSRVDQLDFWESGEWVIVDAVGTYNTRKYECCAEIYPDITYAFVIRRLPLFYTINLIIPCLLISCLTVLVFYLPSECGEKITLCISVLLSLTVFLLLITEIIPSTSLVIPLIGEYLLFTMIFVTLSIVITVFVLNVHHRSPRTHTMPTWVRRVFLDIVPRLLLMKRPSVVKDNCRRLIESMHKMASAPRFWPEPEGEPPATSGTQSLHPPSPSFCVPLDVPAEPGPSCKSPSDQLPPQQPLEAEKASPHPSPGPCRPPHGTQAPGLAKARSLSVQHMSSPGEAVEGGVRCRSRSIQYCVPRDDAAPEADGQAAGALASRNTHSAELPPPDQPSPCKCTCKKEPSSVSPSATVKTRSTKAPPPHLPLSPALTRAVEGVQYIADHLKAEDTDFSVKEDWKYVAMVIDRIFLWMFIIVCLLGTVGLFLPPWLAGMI
Sequence of Neuronal acetylcholine receptor; alpha4/beta2 (Rattus norvegicus, UniProt P09483+P12390) (P09483 whole entry): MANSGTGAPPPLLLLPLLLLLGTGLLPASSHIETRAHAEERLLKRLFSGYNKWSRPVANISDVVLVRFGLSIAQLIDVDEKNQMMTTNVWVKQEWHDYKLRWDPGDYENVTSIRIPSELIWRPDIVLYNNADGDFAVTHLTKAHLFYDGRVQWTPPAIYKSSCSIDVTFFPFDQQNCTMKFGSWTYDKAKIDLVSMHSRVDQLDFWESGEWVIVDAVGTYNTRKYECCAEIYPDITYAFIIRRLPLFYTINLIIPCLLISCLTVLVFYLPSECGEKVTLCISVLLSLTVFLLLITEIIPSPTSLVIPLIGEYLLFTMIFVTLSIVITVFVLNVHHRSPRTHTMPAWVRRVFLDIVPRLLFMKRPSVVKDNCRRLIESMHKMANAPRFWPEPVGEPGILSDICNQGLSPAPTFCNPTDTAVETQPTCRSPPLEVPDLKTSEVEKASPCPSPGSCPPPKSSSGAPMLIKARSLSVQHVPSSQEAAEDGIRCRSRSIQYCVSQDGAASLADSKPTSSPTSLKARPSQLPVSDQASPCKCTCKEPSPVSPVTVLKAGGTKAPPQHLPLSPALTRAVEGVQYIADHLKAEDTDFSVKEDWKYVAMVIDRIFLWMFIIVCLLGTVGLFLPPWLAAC
Sequence of Neuronal acetylcholine receptor; alpha4/beta2 (Rattus norvegicus, UniProt P09483+P12390) (P12390 whole entry): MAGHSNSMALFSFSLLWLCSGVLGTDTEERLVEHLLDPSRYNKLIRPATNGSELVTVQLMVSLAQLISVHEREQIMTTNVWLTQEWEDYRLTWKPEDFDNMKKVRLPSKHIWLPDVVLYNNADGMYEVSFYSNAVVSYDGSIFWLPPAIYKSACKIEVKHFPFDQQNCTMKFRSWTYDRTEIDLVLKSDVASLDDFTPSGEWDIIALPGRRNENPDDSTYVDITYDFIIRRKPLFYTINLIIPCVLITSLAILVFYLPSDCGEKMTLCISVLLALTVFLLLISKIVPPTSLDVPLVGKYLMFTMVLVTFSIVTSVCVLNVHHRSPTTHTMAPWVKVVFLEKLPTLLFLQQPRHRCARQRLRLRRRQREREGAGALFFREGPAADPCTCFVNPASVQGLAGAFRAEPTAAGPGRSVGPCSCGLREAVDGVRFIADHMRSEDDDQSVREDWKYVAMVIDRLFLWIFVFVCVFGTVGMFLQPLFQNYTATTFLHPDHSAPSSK
T2 sequence (P30926 whole entry): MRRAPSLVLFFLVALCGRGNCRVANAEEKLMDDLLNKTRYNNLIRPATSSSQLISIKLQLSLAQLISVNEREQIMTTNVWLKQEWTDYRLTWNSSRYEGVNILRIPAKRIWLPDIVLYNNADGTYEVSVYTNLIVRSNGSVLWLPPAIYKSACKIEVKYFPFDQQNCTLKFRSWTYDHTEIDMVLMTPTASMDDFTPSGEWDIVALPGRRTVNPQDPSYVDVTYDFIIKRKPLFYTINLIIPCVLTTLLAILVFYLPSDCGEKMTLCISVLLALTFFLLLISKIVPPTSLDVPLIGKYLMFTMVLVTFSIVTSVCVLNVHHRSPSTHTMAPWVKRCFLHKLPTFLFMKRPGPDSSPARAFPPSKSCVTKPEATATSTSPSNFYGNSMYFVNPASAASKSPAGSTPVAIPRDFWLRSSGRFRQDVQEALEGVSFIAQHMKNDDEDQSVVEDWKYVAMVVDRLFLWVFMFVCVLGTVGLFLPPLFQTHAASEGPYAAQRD
T2 sequence (P32297 whole entry): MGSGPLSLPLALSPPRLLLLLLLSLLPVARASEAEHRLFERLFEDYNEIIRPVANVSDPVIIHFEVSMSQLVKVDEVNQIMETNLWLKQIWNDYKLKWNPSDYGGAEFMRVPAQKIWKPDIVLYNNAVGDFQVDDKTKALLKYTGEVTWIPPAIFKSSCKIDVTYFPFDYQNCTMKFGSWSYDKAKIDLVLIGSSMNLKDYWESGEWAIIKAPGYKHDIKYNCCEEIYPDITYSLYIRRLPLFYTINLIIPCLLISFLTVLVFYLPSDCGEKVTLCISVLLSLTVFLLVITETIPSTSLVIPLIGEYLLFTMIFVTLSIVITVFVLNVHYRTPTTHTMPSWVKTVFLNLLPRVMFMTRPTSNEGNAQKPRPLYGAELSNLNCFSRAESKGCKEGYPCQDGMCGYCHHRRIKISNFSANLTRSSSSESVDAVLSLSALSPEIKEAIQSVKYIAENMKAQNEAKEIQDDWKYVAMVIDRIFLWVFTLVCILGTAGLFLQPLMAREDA

SMILES	Activity [1]	Activity [2]	Ki [3]	EC50 [4]	EC50 [5]	Activity [6]	Activity [7]	Activity [8]	Activity [9]
c1cncc(N2CCC3(CCN3)C2)c1 (stereo not drawn)	44%	4%	11 nM	> 100 µM	25 µM	Non-toxic			
Clc1ccc(OC[C@H]2CCN2)cn1 [TEBANICLINE]	115%	169%	0.048 nM	0.19 µM	0.02 µM				
c1cncc(N2CC3CC2CN3)c1 (stereo not drawn)		108%		6.4 µM					
c1cncc(N2CCC3(CCCN3)C2)c1 (stereo not drawn) [TC-2216]	20%	15%	33 nM	> 100 µM	> 100 µM				
Clc1ccc(N2CCC3(CCN3)C2)cn1 (stereo not drawn)	48%	23%	21 nM	6.9 µM	2.5 µM		Active	Active	Active
Clc1ccc(C2CC3CCC2N3)cn1 (stereo not drawn)	154%	132%							
Clc1ccc(N2CCC3(CCNC3)C2)cn1 (stereo not drawn)	9%	2%	240 nM	> 100 µM	> 100 µM				
c1cncc(N2CCC3(CCNC3)C2)c1 (stereo not drawn)	4%	10%	74 nM	> 100 µM	> 100 µM				
Clc1ccc(N2CCC3(CCCN3)C2)cn1 (stereo not drawn)	6%	8%	48 nM	> 100 µM	> 100 µM				
c1cncc(N2CC3CNC3C2)c1 (stereo not drawn)	122%	90%	1.2 nM	6.1 µM	1.6 µM				
